# Results pooled from the literature.
# Protocols differ between the studies behind these lines.
# Cell line: A549
# Effect on: cell growth or viability
SMILES,technique,time,IC50
O=C(C=Cc1ccc(OCCCCOc2ccc(C=CC(=O)c3cccs3)cc2)cc1)c1cccs1,MTT,48 h,232 µM
CCCn1cnc2ccc(-c3ccc(NC(=O)CC)nc3)cc2c1=O,CCK-8,72 h,2.35 µM
O=C(Nc1ccc(F)cc1)Nc1nc2cc(-c3ccc4ncn(CCC5CCCCC5)c(=O)c4c3)ccc2s1,MTT,72 h,9.1 µM
COc1cccc2c1C(=O)c1c(O)c3c(c(O)c1C2=O)C[C@@](O)(C(=O)CO)C[C@@H]3O[C@H]1C[C@H](N)[C@H](O)[C@H](C)O1,MTT,,3.87 µg/mL
O=C(N[C@@H](CSCc1nc2cc([N+](=O)[O-])ccc2[nH]1)C(=O)NO)c1ccccc1,MTT,48 h,< 500 µM
Fc1ccc(NC(=S)N/N=C/c2cccc3cc4ccccc4nc23)cc1,MTT,48 h,> 50 µM
CN(C)c1ccc(Nc2nc(-c3ccncc3)nc3c2CC(N)CC3)cc1 (centres unmarked),MTT,,17.1 µM
CSc1ccc(CNc2ccc(C(=O)O)cc2)cc1,resazurin,72 h,> 100 µM
CN1CCC(NC2CCc3[nH]c4c(C(N)=O)ccc(-c5ccccc5Cl)c4c3C2)CC1 (centres unmarked),,96 h,0.0301 µM
O=C(Nc1ccc(C(F)(F)F)cc1)Nc1nc2cc(-c3ccc4ncn(CCN5CCOCC5)c(=O)c4c3)ccc2s1,MTT,72 h,2.01 µM
O=[N+]([O-])c1ccc(NC(=S)N/N=C/c2cccc3cc4ccccc4nc23)cc1,MTT,48 h,> 50 µM
OC1CCN(c2ccc(/C=N/NC(=S)NCc3ccccc3)cc2)CC1,MTT,24 h,4.25 µM
O=C(Nc1nc2cc(-c3ccc4ncn(Cc5ccccc5)c(=O)c4c3)ccc2s1)NC1CCCCC1,MTT,72 h,12.2 µM
CC(C)[C@@H]1NC(=O)[C@@H](CCCNC(=N)N)NC(=O)[C@H]([C@@H](C)O)NC(=O)[C@@H](CCCN)NC(=O)[C@H](Cc2ccc(O)cc2)NC(=O)[C@@H](Cc2ccccc2)NC1=O,ATP luminescence,,> 100 µM
CCCCn1cnc2ccc(-c3ccc(NC(=O)c4ccccc4)nc3)cc2c1=O,CCK-8,72 h,> 10 µM
COc1cc(CNc2ccc(C(=O)O)cc2)ccc1O,resazurin,72 h,> 100 µM
Cc1cc(NS(=O)(=O)c2ccc(NC(=O)/C(C#N)=C/c3cccnc3)cc2)no1,MTT,48 h,> 200 µM
C/C(=N\N=C(/C)c1c(O)c2ccccc2oc1=O)c1c(O)c2ccccc2oc1=O,MTT,48 h,39.5 µM
OC1CCN(c2ccc(/C=N/NC(=S)NCc3ccc(Cl)cc3)cc2)CC1,MTT,24 h,1.46 µM
NS(=O)(=O)c1ccc(-n2nc(-c3nnc(CCl)o3)cc2-c2ccccc2)cc1,fluorescence,48 h,22.3 µM
CNC(=O)c1cc(Oc2ccc(NC(=O)Nc3ccc(Cl)c(C(F)(F)F)c3)cc2)ccn1,MTT,48 h,12.2 µM
Cc1cc(C)cc(NC(=O)Nc2nc3cc(-c4ccc5ncn(Cc6ccccc6)c(=O)c5c4)ccc3s2)c1,MTT,72 h,> 20 µM
CN(C)c1ccc(CNc2ccc(C(=O)O)cc2)cc1,resazurin,72 h,> 100 µM
NS(=O)(=O)c1ccc(-n2nc(C(=O)NN=Cc3ccccc3O)cc2-c2ccccc2)cc1,fluorescence,48 h,9.25 µM
CCCC(=O)Nc1ccc(-c2ccc3ncn(Cc4ccc(C)cc4)c(=O)c3c2)cn1,CCK-8,72 h,> 10 µM
Cc1ccc(NNc2nc3c(Cl)cc(Cl)cc3c(=O)n2-c2ccccc2)cc1,MTT,48 h,> 200 µM
C/C(=N\C(=S)/N=C(\C)c1c(O)c2ccccc2oc1=O)c1c(O)c2ccccc2oc1=O,MTT,48 h,6.66 µM
CN(C)C(=O)Nc1nc2c(Cl)cc(Cl)cc2c(=O)n1-c1ccccc1,MTT,48 h,> 200 µM
O=C(O)c1ccc(NCc2cccc(O)c2O)cc1,resazurin,72 h,90.7 µM
O=c1c2cc(Cl)cc(Cl)c2nc(NNc2cccc(Cl)c2)n1-c1ccccc1,MTT,48 h,> 200 µM
Cc1ccccc1NC(=O)Nc1ccc(-c2ccc3ncn(Cc4ccccc4)c(=O)c3c2)cn1,CCK-8,72 h,0.98 µM
CCCCn1cnc2ccc(-c3ccc4sc(NC(=O)Nc5ccc(F)cc5)nc4c3)cc2c1=O,MTT,72 h,1.27 µM
CCCn1cnc2ccc(-c3ccc(N4CCCCC4=O)nc3)cc2c1=O,CCK-8,72 h,> 10 µM
Cc1cccc(NC(=O)Cn2cc(COc3ncnc4[nH]cnc34)nn2)c1,MTT,,> 100 µM
O=c1[nH]cc(F)c(=O)[nH]1,MTT,48 h,11.8 µM
O=C(Nc1ccc(-c2ccc3ncn(Cc4ccccc4)c(=O)c3c2)cn1)c1ccco1,CCK-8,72 h,> 10 µM
CC(C)[C@@H]1NC(=O)[C@@H](CCCNC(=N)N)NC(=O)[C@H](C)NC(=O)[C@@H](CCCN)NC(=O)[C@H](Cc2ccccc2)NC(=O)[C@@H](Cc2ccccc2)NC1=O,ATP luminescence,72 h,> 100 µM
O=C(O)c1ccc(NCc2cccc([N+](=O)[O-])c2)cc1,resazurin,72 h,> 100 µM
CCCCNC(=O)Nc1nc2cc(-c3ccc4ncn(Cc5ccccc5)c(=O)c4c3)ccc2s1,MTT,72 h,6.27 µM
CCc1oc2cc(S(=O)(=O)Nc3ccc(S(=O)(=O)Nc4nccs4)cc3)ccc2c1C(=O)c1cc(Br)c(O)c(Br)c1,MTT,96 h,226 µM
NS(=O)(=O)c1ccc(-n2nc(C(=O)NN3C(=O)CCC3=O)cc2-c2ccccc2)cc1,fluorescence,48 h,24 µM
CNC(=O)c1cc(Oc2ccc(NC(=O)Nc3ccc(Cl)c(C(F)(F)F)c3)cc2)ccn1,MTT,24 h,2.92 µM
CCCn1cnc2ccc(-c3ccc(NC(=O)CC(C)CC)nc3)cc2c1=O (centres unmarked),CCK-8,72 h,1.49 µM
COc1cccc(NC(=O)Nc2nc3cc(-c4ccc5ncn(CCN(C)C)c(=O)c5c4)ccc3s2)c1,MTT,72 h,0.91 µM
COc1cccc(NC(=S)N/N=C/c2cccc3cc4ccccc4nc23)c1,MTT,48 h,> 50 µM
CCCCC(=O)Nc1ccc(-c2ccc3ncn(C4CC4)c(=O)c3c2)cn1,CCK-8,72 h,> 10 µM
COc1ccc(NC(=S)N/N=C/c2ccc(N3CCC(O)CC3)cc2)cc1,MTT,24 h,5.2 µM
Cc1c2c(nn1C)CSCc1cc(n(C)n1)CSc1cc(c3ccccc3c1)OCCCc1c(C(=O)O)n(C)c3c-2c(Cl)ccc13,CCK-8,,50 µM
O=C(Nc1ccc(F)cc1)Nc1nc2cc(-c3ccc4ncn(CC(=O)N5CCOCC5)c(=O)c4c3)ccc2s1,MTT,72 h,> 20 µM
Cc1ccc(C(C)C)c(OC2=C(Cl)C(=O)c3ccccc3C2=O)c1,MTT,24 h,40 µg/mL
